Data set [1] has as its target T1, 5-hydroxytryptamine receptor 2C (Homo sapiens) (UniProt P28335).
T1 sequence (whole entry): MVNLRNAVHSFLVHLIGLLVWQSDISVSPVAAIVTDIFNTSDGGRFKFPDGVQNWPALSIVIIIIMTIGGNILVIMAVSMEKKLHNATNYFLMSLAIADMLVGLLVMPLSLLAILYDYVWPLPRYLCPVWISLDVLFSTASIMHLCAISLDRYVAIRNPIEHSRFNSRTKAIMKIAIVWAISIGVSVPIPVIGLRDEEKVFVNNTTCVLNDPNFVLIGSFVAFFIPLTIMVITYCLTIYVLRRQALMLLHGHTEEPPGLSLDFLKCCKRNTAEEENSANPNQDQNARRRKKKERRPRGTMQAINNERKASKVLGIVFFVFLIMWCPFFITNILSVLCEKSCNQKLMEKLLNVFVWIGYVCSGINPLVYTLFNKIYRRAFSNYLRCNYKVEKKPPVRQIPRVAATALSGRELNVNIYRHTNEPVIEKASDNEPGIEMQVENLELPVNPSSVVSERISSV
As to the kind of experiment: Agonist activity at 5HT2C receptor (unknown origin) expressed in HEK293 cells co-expressing NFAT-RE at 10 uM after 6 to 12 hrs by Bright-Glo luciferase reporter gene assay. The class given is cell-based. The method, boiled down:
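Primary screen at 5-HT2C in transiently co-transfected HEK293T (receptor plus NFAT-RE luciferase plasmids, 50,000 cells/well). Compounds tested in triplicate at a final 10 µM in HEPES-buffered HBSS pH 7.4 and incubated 6-12 h. Luminescence read within 5 min of Bright-Glo (1 mg/ml final). Signal normalized to the 5-HT maximal response.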
(In general: A reporter such as luciferase makes a cellular process visible.)

For data set [2], the target named is T1, 5-hydroxytryptamine receptor 2C (Homo sapiens). As to the kind of experiment: Positive allosteric modulation of 5HT2C receptor (unknown origin) expressed in HEK293 cells co-expressing NFAT-RE assessed as increase in serotonin-induced reponse at 10 uM after 6 to 12 hrs by Bright-Glo luciferase reporter gene assay relative to serotonin. It counts as cell-based. Summed up: (§1)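 Transiently co-transfected HEK293T cells expressing 5-HT2A, 5-HT2B or 5-HT2C with NFAT-RE luciferase, 50,000 cells/well. Test compound added first at 10 µM, 1 µM or 100 nM, in triplicate. A 5-HT concentration-response (10 µM to 0.01 nM) followed, then 6-12 h incubation. Bright-Glo luminescence was fitted by non-linear regression, with Emax normalized to 5-HT alone (100%). n=3-4.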

A further data set concerns the target 5HT2A receptor (Homo sapiens, UniProt P28223). Kind of data set: Positive allosteric modulation of 5HT2A receptor (unknown origin) expressed in HEK293 cells co-expressing NFAT-RE assessed as increase in serotonin-induced reponse at 1 uM after 6 to 12 hrs by Bright-Glo luciferase reporter gene assay relative to serotonin. It counts as cell-based. Conditions: HEK293 cells expressing 5HT2A receptor and NFAT-RE reporter. Summed up:
as §1

The target of data set [3] is T2, 5-hydroxytryptamine receptor 2C (Homo sapiens, UniProt P28335).
T2 sequence (P28335 whole entry): T1 sequence (whole entry)
Kind of data set: Positive allosteric modulation of 5HT2C receptor (unknown origin) expressed in HEK293 cells co-expressing NFAT-RE assessed as increase in serotonin-induced reponse after 6 to 12 hrs by Bright-Glo luciferase reporter gene assay. It counts as cell-based. Summed up: as §1

In data set [4] the target is T3, 5-hydroxytryptamine receptor 2B (Homo sapiens, UniProt P41595). Kind of data set: Agonist activity at 5HT2B receptor (unknown origin) expressed in HEK293 cells co-expressing NFAT-RE after 6 to 12 hrs by Bright-Glo luciferase reporter gene assay. It counts as cell-based. Summed up:
(§2)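 HEK293T cells transiently co-transfected (PEI) with 0.1 µg/well receptor plasmid (5-HT2A, 5-HT2B or 5-HT2C) plus 0.1 µg/well NFAT-RE luciferase reporter, plated 50,000 cells/well 24 h before treatment. Compounds tested in triplicate from 10 µM down to 0.01 nM in HBSS/20 mM HEPES pH 7.4, incubated 6-12 h. Luminescence read within 5 min of Bright-Glo (1 mg/ml final). RLU fitted by non-linear regression; 5-HT Emax set to 100%.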

The target of data set [5] is T4, 5-hydroxytryptamine receptor 2A (Homo sapiens, UniProt P28223). Kind of data set: Positive allosteric modulation of 5HT2A receptor (unknown origin) expressed in HEK293 cells co-expressing NFAT-RE assessed as increase in serotonin-induced reponse after 6 to 12 hrs by Bright-Glo luciferase reporter gene assay. The class given is cell-based. Summed up: as §1
T4 sequence (P28223 whole entry): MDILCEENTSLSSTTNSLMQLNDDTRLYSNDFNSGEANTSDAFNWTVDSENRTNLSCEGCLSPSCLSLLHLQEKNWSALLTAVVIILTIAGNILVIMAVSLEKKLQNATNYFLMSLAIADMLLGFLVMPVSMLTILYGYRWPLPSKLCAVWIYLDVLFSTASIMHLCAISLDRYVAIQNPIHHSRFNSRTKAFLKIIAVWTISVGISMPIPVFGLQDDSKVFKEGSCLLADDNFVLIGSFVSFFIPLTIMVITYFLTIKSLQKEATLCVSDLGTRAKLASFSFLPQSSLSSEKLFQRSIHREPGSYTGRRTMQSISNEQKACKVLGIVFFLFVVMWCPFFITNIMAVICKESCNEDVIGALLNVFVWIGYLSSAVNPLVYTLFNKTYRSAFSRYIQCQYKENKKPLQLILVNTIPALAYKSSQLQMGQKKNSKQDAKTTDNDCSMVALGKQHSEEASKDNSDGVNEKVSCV
Data set [6] addresses T4, 5-hydroxytryptamine receptor 2A. Kind of data set: Agonist activity at 5HT2A receptor (unknown origin) expressed in HEK293 cells co-expressing NFAT-RE after 6 to 12 hrs by Bright-Glo luciferase reporter gene assay. It counts as cell-based. Summed up:
as §2

For data set [7], the target named is T1, 5-hydroxytryptamine receptor 2C (Homo sapiens). As to the kind of experiment: Positive allosteric modulation of 5HT2C receptor (unknown origin) expressed in HEK293 cells co-expressing NFAT-RE assessed as increase in serotonin-induced reponse at 1 uM after 6 to 12 hrs by Bright-Glo luciferase reporter gene assay relative to serotonin. It counts as cell-based. The method, boiled down: as §1

For data set [8] the target is unchanged. Kind of data set: Agonist activity at 5HT2C receptor (unknown origin) expressed in HEK293 cells co-expressing NFAT-RE after 6 to 12 hrs by Bright-Glo luciferase reporter gene assay. The class given is cell-based. Summed up:
as §2

The target of another data set is 5HT2B receptor (Homo sapiens, UniProt P41595). As to the kind of experiment: Positive allosteric modulation of 5HT2B receptor (unknown origin) expressed in HEK293 cells co-expressing NFAT-RE assessed as increase in serotonin-induced reponse at 1 uM after 6 to 12 hrs by Bright-Glo luciferase reporter gene assay relative to serotonin. It counts as cell-based. The following applies: HEK293 cells expressing 5HT2B receptor and NFAT-RE reporter. The method, boiled down:
as §1

In data set [9] the target is T3, 5-hydroxytryptamine receptor 2B. Kind of data set: Positive allosteric modulation of 5HT2B receptor (unknown origin) expressed in HEK293 cells co-expressing NFAT-RE assessed as increase in serotonin-induced reponse after 6 to 12 hrs by Bright-Glo luciferase reporter gene assay. The class given is cell-based. The method, boiled down:
as §1

The target is the same in data set [10]. As to the kind of experiment: Positive allosteric modulation of 5HT2B receptor (unknown origin) expressed in HEK293 cells co-expressing NFAT-RE assessed as increase in serotonin-induced reponse at 10 uM after 6 to 12 hrs by Bright-Glo luciferase reporter gene assay. It counts as cell-based. The following applies: hek293, 10 µM. The method, boiled down:
as §1

Another data set concerns Rattus norvegicus. Kind of data set: Induction of anorexia in Sprague-Dawley rat assessed as suppression of food intake at 2 pmol, icv measured after 3 to 6 hrs. The class given is functional, organism-based. Summed up:
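Adult SD rats (150-200 g) on a 12 h light/dark cycle at 22 °C, cannulated in the right ventricle. Rats were fasted 4 h with free access to water, then dosed i.c.v. with 2 pmol/rat (2 µL) in aCSF vehicle; lorcaserin 2 pmol/rat served as positive control. Weighed pellets were given 10 min later, and remaining food plus spillage was weighed at 3, 6 and 24 h; n=4.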

The source made the active and inactive calls. The rule behind the calls is not given here.

T3 sequence (P41595 whole entry): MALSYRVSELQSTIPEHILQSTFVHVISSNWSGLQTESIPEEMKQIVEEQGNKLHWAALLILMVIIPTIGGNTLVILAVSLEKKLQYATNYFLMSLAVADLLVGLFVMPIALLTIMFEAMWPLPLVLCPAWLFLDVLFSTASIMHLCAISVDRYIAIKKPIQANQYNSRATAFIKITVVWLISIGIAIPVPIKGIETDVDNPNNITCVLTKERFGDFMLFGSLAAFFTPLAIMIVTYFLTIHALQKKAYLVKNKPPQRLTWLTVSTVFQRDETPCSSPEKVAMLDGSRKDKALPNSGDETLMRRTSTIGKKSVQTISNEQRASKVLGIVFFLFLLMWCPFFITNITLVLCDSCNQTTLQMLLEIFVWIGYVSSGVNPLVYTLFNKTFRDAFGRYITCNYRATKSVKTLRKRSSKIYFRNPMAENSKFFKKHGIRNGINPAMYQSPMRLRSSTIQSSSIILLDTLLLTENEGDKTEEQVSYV
Sequence of 5HT2A receptor (P28223 whole entry): as the sequence (P28223 whole entry) above
Sequence of 5HT2B receptor (P41595 whole entry): as the sequence (P41595 whole entry) above

As to `Cc1nc2ccccc2n1-c1ccc(C(O)C2CC2)cc1` (stereo unspecified), the result in data set [1] and in [2] was inactive.
As to `COc1cc(C(=O)OCc2cn(C(c3ccc(OCc4ccccc4)cc3)C3CC3)nn2)cc(OC)c1OC` (stereo unspecified), the result in [1] was inactive.
Regarding `CCCCCc1cn(C(c2ccc(OCc3ccccc3)cc2)C2CC2)nn1` (stereo unspecified), the result in [1] was inactive.
The same measure, in the same setting: the entry for `O=S(=O)(NCc1cn(C(c2ccc(OCc3ccccc3)cc2)C2CC2)nn1)c1ccc(F)cc1` (stereo unspecified) is “inactive”.
By Emax is commonly meant the size of the effect at its maximum, as opposed to the concentration needed. What is called EC50 is the concentration giving half of the maximal effect. `O=C(c1ccc(-n2cnc([N+](=O)[O-])c2)cc1)C1CC1`: the Emax at 1 µM at 5HT2A receptor was 100%; on 5HT2B receptor, 123%. In addition, the EC50 in data set [3] is 4.17 nM; in data set [5], 45.7 nM; in data set [9], 1.26 nM. In addition, the Activity entry is listed as “Not Active” in data set [4], “Not Active” in data set [6] and “Active” in [10]. The outcome in data set [1] and in [8] was inactive. Also, in data set [2], the result was Active. Besides, the Emax in data set [7] was 140%.
Regarding `O=C(c1ccc(-n2cnc3ccccc32)cc1)C1CC1`, the result in [1] and in data set [2] was inactive.
In the case of `Nc1ncnc2c1ncn2-c1ccc(C(=O)C2CC2)cc1`, the outcome in data set [1] and in data set [2] was inactive.
Take `Cc1ccc(S(=O)(=O)NCc2cn(C(c3ccc(OCc4ccccc4)cc3)C3CC3)nn2)cc1` (stereo unspecified): the outcome in [1] was inactive.
Turning to `O=C(c1ccc(N2CCN(Cc3ccc4c(c3)OCO4)CC2)cc1)C1CC1`, the result in [1] and in data set [2] was inactive.
For the molecule `O=C(c1ccc(NCCCn2ccnc2)cc1)C1CC1`, the outcome in data set [2] was inactive.
`O=C(c1ccc(-n2cnc3c(NCc4ccccc4)ncnc32)cc1)C1CC1`: the outcome in data set [1] and in data set [2] was inactive.
In the case of `O=C(c1ccc(Nc2nc3ccccc3[nH]2)cc1)C1CC1`, the result in [1] and in [2] was inactive.
Turning to `c1ccc(COc2ccc(C(C3CC3)n3cc(-c4ccccc4)nn3)cc2)cc1` (stereo unspecified), the outcome in data set [1] was inactive.
As for `O=C(c1ccc(-n2nnc3ccccc32)cc1)C1CC1`, the result in [1] and in data set [2] was inactive.
Consider `OC(c1ccc(-n2cnc3ccccc32)cc1)C1CC1` (stereo unspecified), for which the result in [1] and in [2] was inactive.
As for `O=C(c1ccc(NCCN2CCN(c3ccc(C(=O)C4CC4)cc3)CC2)cc1)C1CC1`, the result in [1] was inactive.
As to `O=[N+]([O-])c1cn(-c2ccc(C(O)C3CC3)cc2)cn1` (stereo unspecified), the outcome in data set [1] and in [2] was inactive.
As for `O=C(c1ccc(OCc2ccccc2)cc1)C1CC1`, the result in data set [1] was inactive.
`O=C(c1ccc(Nc2nc3ccc(F)cc3s2)cc1)C1CC1`: the outcome in [1] and in [2] was inactive.
Take `CCOc1ccc2nc(Nc3ccc(C(=O)C4CC4)cc3)sc2c1`: the outcome in [1] and in data set [2] was inactive.
As to `O=C(c1ccc(Nc2nc3ccccc3s2)cc1)C1CC1`, the outcome in data set [1] and in data set [2] was inactive.
With `CC1(C)O[C@@H]2O[C@H]([C@H]3COC(C)(C)O3)[C@@H](OCc3cn(C(c4ccc(OCc5ccccc5)cc4)C4CC4)nn3)[C@H]2O1` (stereo partly specified), the result in [1] was inactive.
Regarding `Cc1cccc2sc(Nc3ccc(C(=O)C4CC4)cc3)nc12`, the result in data set [1] and in [2] was inactive.
For the molecule `C[C@H]1CNCCc2ccc(Cl)cc21`, in the data set on Rattus norvegicus, the outcome was Active.
Take `OC(c1ccc(-n2cnc3c(NCc4ccccc4)ncnc32)cc1)C1CC1` (stereo unspecified): the result in data set [1] and in [2] was inactive.
Regarding `OCCCCc1cn(C(c2ccc(OCc3ccccc3)cc2)C2CC2)nn1` (stereo unspecified), the outcome in data set [1] was inactive.
As for `C=CCN1CCN(c2ccc(C(=O)C3CC3)cc2)CC1`, the outcome in [1] and in [2] was inactive.
Take `O=C(c1ccc(-n2ccnc2)cc1)C1CC1`: the results for the Emax at 1 µM at 5HT2A receptor and on 5HT2B receptor were 96% and 119%, respectively. In addition, the EC50 was 4.27 nM in [3], 50.1 nM in [5] and 1.26 nM in data set [9]. Further, the Activity entry in [4] is recorded as “Not Active”; in [6], “Not Active”; in data set [10], “Active”. For the same molecule, the result in data set [1] and in data set [8] was inactive. Moreover, the outcome in data set [2] was Active. For the same molecule, the maximal response (Emax) in data set [7] worked out at 143%.
Take `O=C(c1ccc(N2CCN(C(c3ccccc3)c3ccccc3)CC2)cc1)C1CC1`: the result in [1] and in data set [2] was inactive.
As for `OC(c1ccc(-n2ccnc2)cc1)C1CC1` (stereo unspecified), the result in data set [1] and in data set [2] was inactive.
`Nc1cccc2ncn(-c3ccc(C(=O)C4CC4)cc3)c12`: the outcome in data set [1] and in data set [2] was inactive.
For the molecule `Nc1ncnc2c1ncn2-c1ccc(C(O)C2CC2)cc1` (stereo unspecified), the outcome in data set [1] and in data set [2] was inactive.
As for `OCc1cn(C(c2ccc(OCc3ccccc3)cc2)C2CC2)nn1` (stereo unspecified), the result in [1] was inactive.
Turning to `Cc1nc2ccccc2n1-c1ccc(C(=O)C2CC2)cc1`, the outcome in data set [1] and in data set [2] was inactive.
